V1R ag counter – counter-screen for oxytocin receptor agonists: human V1a receptor agonists; CHO-V1R cells, Fluo-8 calcium fluorescence, agonist mode; 0% DMSO, 100% 3 nM vasopressin; activation, % at 3 µM; 320,000 tested, 0.25% active;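 active = activation above the mean activation of all tested compounds plus 3 SD, per screening run, cut at about 20% in these data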;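 also: signal is peak over basal fluorescence ratio across a 100 second FLIPR read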
OXTR potentiator – human OXTR potentiation. P30559. CHO-OTR cells, Fluo-8 calcium fluorescence, potentiator mode; 0% = oxytocin EC15, 100% = EC100. activation, % at 3 µM. 320,000 tested, 0.061% active;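 active = activation above that plate's cutoff, the mean activation of tested compounds plus 3 SD, cut at about 6.6% in these data, passing the limit was not always enough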
Target sequence (P30559 whole entry, looked up): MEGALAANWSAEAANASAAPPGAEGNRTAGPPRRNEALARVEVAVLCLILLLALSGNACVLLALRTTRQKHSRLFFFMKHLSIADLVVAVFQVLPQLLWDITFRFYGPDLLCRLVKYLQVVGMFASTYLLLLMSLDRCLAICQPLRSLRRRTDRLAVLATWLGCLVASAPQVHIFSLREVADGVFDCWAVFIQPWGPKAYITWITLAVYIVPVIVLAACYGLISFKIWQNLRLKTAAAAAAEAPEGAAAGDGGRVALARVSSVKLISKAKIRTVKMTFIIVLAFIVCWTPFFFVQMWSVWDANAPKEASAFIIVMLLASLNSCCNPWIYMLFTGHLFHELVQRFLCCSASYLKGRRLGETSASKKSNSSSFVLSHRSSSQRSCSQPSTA
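assay system = CHO-OTR cells, human receptor | schedule = compound 6 min at room temperature before oxytocin, 100 s read | detection = Fluo-8 intracellular calcium fluorescence, ex 470-495, em 515-575 nm | evaluation = normalized max/min fluorescence ratio, % activation | control set = EC15 oxytocin alone as 0%, 75 nM oxytocin (EC100) as 100%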
CHO parental Ca – signal in parental CHO cells, OX1R antagonist counter-screen; 330,000 tested, 0.63% active; parental CHO-K1, ATP-induced calcium, Fluo-8 fluorescence; AID 463079; inhibition, % at 5.6 µM;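 active = inhibition above that plate's mean sample inhibition plus 3 SD, cut at about 26% in these data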
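Assay system: parental CHO cells; Read-out basis: percent inhibition of ATP-evoked calcium rise, normalized to controls; Benchmarks: ATP and no-ATP DMSO wells; Compound dosing: single nominal dose of 5.6 µM per compound; Signal: Fluo-8 calcium dye fluorescence; Also added: ATP as calcium-mobilizing challenge; Repeats: singlicate.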
OXTR agonist – human OXTR agonism; CHO-OTR cells, Fluo-8 calcium fluorescence; normalized: DMSO 0%, oxytocin 100%; activation, % at 3 µM; 320,000 tested, 0.32% active;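 active = activation above the mean of all tested compounds plus 3 SD, cutoff set per screening run, cut at about 20% in these data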;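 also: peak over basal fluorescence ratio from a 100 s FLIPR kinetic read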
OX1R antag-1 – OX1R (human) antagonism; 330,000 tested, 1.8% active; O43613; inhibition, % at 6.6 µM; OX1R-expressing cells, FRET antagonist read-out; in the data active = inhibition mostly above about 38%, no sharp cut-off; inactive = mostly below about 40%
OX1R antag-2 – blocks the human orexin 1 receptor; O43613; CHO/OX1R cells, Fluo-8 calcium fluorescence, orexin A; inhibition, % at 5 µM; 330,000 tested, 0.43% active; AID 434989;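 active = inhibition above its plate's threshold, mean inhibition of all tested compounds on the plate plus 3 SD, cut at about 37% in these data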
OX1R Fluo8 conf – OX1R (human) antagonism, confirmed. AID 492963. inhibition, % at 5 µM. 1,100 tested, 38% active. shares compounds with OX1R antag-2. CHO/OX1R cells, orexin A calcium Fluo-8 fluorescence; in the data active = inhibition above about 29%
CHO Ca counter – counter-screen for OX1R antagonists: effect in parental CHO cells; parental CHO-K1, ATP-induced calcium, Fluo-8 fluorescence; shares compounds with OX1R antag-2; inhibition, % at 5.6 µM; 1,100 tested, 9.3% active;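 active = inhibition above a per-plate limit, the mean inhibition of that plate's test compounds plus 3 SD, cut at about 25% in these data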
OX1R HTRF conf – OX1R (human) antagonism, HTRF confirmed; shares compounds with OX1R antag-1; OX1R-expressing cells, HTRF antagonist assay; inhibition, % at 6.6 µM; 1,800 tested, 49% active; in the data active = inhibition above about 55%;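 also: CHO cells expressing OX1R stimulated with orexin A at about EC80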
CHO-K1 HTRF – signal in parental CHO-K1 cells, OX1R antagonist counter-screen; inhibition, % at 6.6 µM; AID 493232; HTRF counterscreen; 1,800 tested, 48% active; shares compounds with OX1R antag-1; in the data active = inhibition above about 17%
Of the large screens only hits and unclear results are named; the others gave an inactive call (follow-up assays come after a bar, where shown). The list is not random: actives were taken first. Their share in the collection is about 2.7%.

OCCn1c(SCCOc2ccccc2F)nc2ccccc21	OX1R antag-1 105, OX1R antag-2 52 | OX1R Fluo8 conf inactive | CHO Ca counter inactive | OX1R HTRF conf inactive | CHO-K1 HTRF inactive
CCN(CC)S(=O)(=O)c1ccc(-c2csc(C)n2)s1	none
COCCNC(=O)C(c1ccc(C)cc1)N(Cc1ccccc1)C(=O)CCC(=O)Nc1ccccn1 (stereo not given)	OX1R antag-1 72.2 | OX1R Fluo8 conf 39.5 | CHO Ca counter inactive | OX1R HTRF conf 88.4 | CHO-K1 HTRF inactive
O=[N+]([O-])c1ccc(-c2cnc(SC(c3ccccc3)c3ccccc3)[nH]2)cc1	OX1R antag-1 54 | OX1R Fluo8 conf inactive | CHO Ca counter inactive | OX1R HTRF conf 68 | CHO-K1 HTRF inactive
O=[N+]([O-])c1cc(CS(=O)(=O)Oc2ccc(Cl)cc2)c(O)c([N+](=O)[O-])c1	none
CCn1c2ccccc2c2cc(N=C3SC(CC(=O)Nc4ccccc4OC)C(=O)N3CCOC)ccc21 (stereo not given)	OX1R antag-1 77.2, OX1R antag-2 57.9 | OX1R Fluo8 conf 52.2 | CHO Ca counter inactive | OX1R HTRF conf 82.6 | CHO-K1 HTRF inactive
O=C(N/N=C/c1ccc([N+](=O)[O-])s1)c1ccccc1Br	none
CCC(=O)Nc1cc(NC(=O)CSc2ncc(-c3ccc(F)cc3)n2Cc2ccco2)ccc1C	OX1R antag-1 84, OX1R antag-2 50 | OX1R Fluo8 conf 36 | CHO Ca counter inactive | OX1R HTRF conf 63 | CHO-K1 HTRF inactive
Cc1ccsc1/C=N/N=C1\C(=O)Nc2ccccc21	OX1R antag-1 91 | OX1R Fluo8 conf 36 | CHO Ca counter inactive | OX1R HTRF conf 93 | CHO-K1 HTRF inactive
CN(C(=O)COC(=O)/C=C/c1ccc2ccccc2n1)C1CCS(=O)(=O)C1 (stereo not given)	none
CC(=O)Nc1ccc(C2=NNC(=Nc3cccc(S(=O)(=O)N(C)C)c3)SC2)cc1	OX1R antag-2 34.2 | OX1R Fluo8 conf 38.0 | CHO Ca counter inactive
O=C(CNC(=S)N(Cc1ccccc1F)C1CCCCC1)NCC1CCCO1 (stereo not given)	none
Cn1c(N)c(C(=O)N/N=C/c2ccccc2)sc1=S	OX1R antag-1 93, OX1R antag-2 91 | OX1R Fluo8 conf 73 | CHO Ca counter inactive | OX1R HTRF conf 95 | CHO-K1 HTRF 17
O=C(C[C@H]1C/C=C\CC[C@H](Cc2ccc(F)cc2)C(=O)O[C@@H](c2ccccc2)CNC1=O)N[C@@H](CO)Cc1ccccc1	none
COc1ccc(NCc2cc3ccccc3[nH]c2=O)cc1	none
CCCCCCC[C@@H](C/C=C/CCC(=O)O)OC	none
COc1cc(/C=C(/C#N)C(=O)NC(C)c2ccccc2)cc(OC)c1O (stereo not given)	none
Cc1cccc(-c2nnc(-c3cccc(NC(=O)Cc4cccs4)c3)o2)c1	OX1R antag-2 65 | OX1R Fluo8 conf inactive | CHO Ca counter inactive
NC(=O)c1c(NC(=O)c2cc3ccccc3o2)sc2c1CCC2	OX1R antag-1 106 | OX1R Fluo8 conf inactive | CHO Ca counter inactive | OX1R HTRF conf 85 | CHO-K1 HTRF inactive
O=C(Nc1ccc(NC(=O)c2cccc([N+](=O)[O-])c2)cc1)c1cccc([N+](=O)[O-])c1	none
CCn1c(O)c(/C=N/N=C/c2ccc(OC)cc2)c2cc(C3=NNC(=O)CC3)ccc21	none
CCN1C(=O)N/C(=C/c2ccc(C)o2)C1=O	none

Source: PubChem BioAssay (The Scripps Research Institute Molecular Screening Center)
